Experiments:
Rattus norvegicus [1] = test: Liver uptake after 1 day was determined in female Fischer rats after [125I]-labeled compound complexed with bovine serum albumin was injected intravenously; format: functional
Summary of the method: (§1)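 Female Fischer 344 rats (fed ad libitum) under ether anaesthesia received the ¹²⁵I fatty acid in a lateral tail vein. Dose was ~3.8–4.8 μCi per rat (sp act ~125–240 mCi/mmol), given in 0.5 mL 6% bovine albumin (final ethanol 10%) after filtration. Four rats per time point were used. Tissue radioactivity is % injected dose/g, mean with range, calculated against standards of the injected solution.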

Rattus norvegicus [2] = test: Liver uptake after 30 min was determined in female Fischer rats after [125I]-labeled compound complexed with bovine serum albumin was injected intravenously; format: functional; summary of the method: as §1
Rattus norvegicus [3] = test: Liver uptake after 4 hr was determined in female Fischer rats after [125I]-labeled compound complexed with bovine serum albumin was injected intravenously; format: functional; summary of the method: as §1
Rattus norvegicus [4] = test: Liver uptake after 5 min was determined in female Fischer rats after [125I]-labeled compound complexed with bovine serum albumin was injected intravenously; format: functional; summary of the method: as §1
Rattus norvegicus [5] = test: Liver uptake after 60 min was determined in female Fischer rats after [125I]-labeled compound complexed with bovine serum albumin was injected intravenously; format: functional; summary of the method: as §1
Rattus norvegicus [6] = test: Lungs uptake after 2 hr was determined in female Fischer rats after [125I]-labeled compound complexed with bovine serum albumin was injected intravenously; format: functional; summary of the method: as §1
Rattus norvegicus [7] = test: Lungs uptake after 30 min was determined in female Fischer rats after [125I]-labeled compound complexed with bovine serum albumin was injected intravenously; format: functional; summary of the method: as §1
Rattus norvegicus [8] = test: Lungs uptake after 3 days was determined in female Fischer rats after [125I]-labeled compound complexed with bovine serum albumin was injected intravenously; format: functional; summary of the method: as §1
Rattus norvegicus [9] = test: Lungs uptake after 5 min was determined in female Fischer rats after [125I]-labeled compound complexed with bovine serum albumin was injected intravenously; format: functional; summary of the method: as §1
Rattus norvegicus [10] = test: Lungs uptake after 60 min was determined in female Fischer rats after [125I]-labeled compound complexed with bovine serum albumin was injected intravenously; format: functional; summary of the method: as §1
Rattus norvegicus [11] = test: Thyroid uptake after 1 day was determined in female Fischer rats after [125I]-labeled compound complexed with bovine serum albumin was injected intravenously; format: functional
Summary of the method: (§2)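 Female Fischer 344 rats with free access to food and water. The 125I-labelled fatty acid (~3.8–4.8 μCi; sp act. ~125–240 mCi/mmol) was complexed with 6% bovine serum albumin (10% final ethanol), filtered, and 0.5 mL was injected via a lateral tail vein under ether anaesthesia. Four rats per time point. Values are mean % injected dose/g, calculated against injectate standards. Thyroid weight was taken as 7.5 mg/100 g body weight.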

Rattus norvegicus [12] = test: Thyroid uptake after 2 hr was determined in female Fischer rats after [125I]-labeled compound complexed with bovine serum albumin was injected intravenously; format: functional; summary of the method: as §2
Rattus norvegicus [13] = test: Thyroid uptake after 4 hr was determined in female Fischer rats after [125I]-labeled compound complexed with bovine serum albumin was injected intravenously; format: functional; summary of the method: as §2
Rattus norvegicus [14] = test: Thyroid uptake after 60 min was determined in female Fischer rats after [125I]-labeled compound complexed with bovine serum albumin was injected intravenously; format: functional; summary of the method: as §2
Rattus norvegicus [15] = test: Thyroid uptake after 5 min was determined in female Fischer rats after [125I]-labeled compound complexed with bovine serum albumin was injected intravenously; format: functional; summary of the method: as §2
Rattus norvegicus [16] = test: Heart uptake after 60 min was determined in female Fischer rats after [125I]-labeled compound complexed with bovine serum albumin was injected intravenously; format: functional; summary of the method: as §1
Rattus norvegicus [17] = test: Blood uptake after 1 day was determined in female Fischer rats after [125I]-labeled compound complexed with bovine serum albumin was injected intravenously; format: functional; summary of the method: as §1
Rattus norvegicus [18] = test: Blood uptake after 2 hr was determined in female Fischer rats after [125I]-labeled compound complexed with bovine serum albumin was injected intravenously; format: functional; summary of the method: as §1
Rattus norvegicus [19] = test: Blood uptake after 30 min was determined in female Fischer rats after [125I]-labeled compound complexed with bovine serum albumin was injected intravenously; format: functional; summary of the method: as §1
Rattus norvegicus [20] = test: Blood uptake after 5 min was determined in female Fischer rats after [125I]-labeled compound complexed with bovine serum albumin was injected intravenously; format: functional; summary of the method: as §1
Rattus norvegicus [21] = test: Blood uptake after 60 min was determined in female Fischer rats after [125I]-labeled compound complexed with bovine serum albumin was injected intravenously; format: functional; summary of the method: as §1
Rattus norvegicus [22] = test: Heart uptake after 1 day was determined in female Fischer rats after [125I]-labeled compound complexed with bovine serum albumin was injected intravenously; format: functional; summary of the method: as §1
Rattus norvegicus [23] = test: Heart uptake after 2 hr was determined in female Fischer rats after [125I]-labeled compound complexed with bovine serum albumin was injected intravenously; format: functional; summary of the method: as §1
Rattus norvegicus [24] = test: Heart uptake after 30 min was determined in female Fischer rats after [125I]-labeled compound complexed with bovine serum albumin was injected intravenously; format: functional; summary of the method: as §1
Rattus norvegicus [25] = test: Heart uptake after 5 min was determined in female Fischer rats after [125I]-labeled compound complexed with bovine serum albumin was injected intravenously; format: functional; summary of the method: as §1
[26] = Ratio of heart to blood uptake after 120 min was determined in female Fischer rats after [125I]-labeled compound complexed with bovine serum albumin was injected intravenously; format: functional
Summary of the method: (§3)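 Female Fischer 344 rats (food and water ad libitum) given the 125I-labelled fatty acid in 6% bovine albumin with 10% final ethanol, filtered, 0.5 mL into a lateral tail vein under ether anaesthesia. Four rats per time point. Tissue activity expressed as % injected dose/g against assayed injectate standards. Mean heart/tissue ratios were calculated from mean %ID/g values.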

[27] = Ratio of heart to blood uptake after 240 min was determined in female Fischer rats after [125I]-labeled compound complexed with bovine serum albumin was injected intravenously; format: functional; summary of the method: as §3
[28] = Ratio of heart to blood uptake after 60 min was determined in female Fischer rats after [125I]-labeled compound complexed with bovine serum albumin was injected intravenously; format: functional; summary of the method: as §3
[29] = Ratio of heart to kidneys uptake after 120 min was determined in female Fischer rats after [125I]-labeled compound complexed with bovine serum albumin was injected intravenously; format: functional, Heart/Kidney; summary of the method: as §3
[30] = Ratio of heart to kidneys uptake after 240 min was determined in female Fischer rats after [125I]-labeled compound complexed with bovine serum albumin was injected intravenously; format: functional, Heart/Kidney; summary of the method: as §3
[31] = Ratio of heart to kidneys uptake after 30 min was determined in female Fischer rats after [125I]-labeled compound complexed with bovine serum albumin was injected intravenously; format: functional, Heart/Kidney; summary of the method: as §3
[32] = Ratio of heart to kidneys uptake after 5 min was determined in female Fischer rats after [125I]-labeled compound complexed with bovine serum albumin was injected intravenously; format: functional, Heart/Kidney; summary of the method: as §3
[33] = Ratio of heart to kidneys uptake after 60 min was determined in female Fischer rats after [125I]-labeled compound complexed with bovine serum albumin was injected intravenously; format: functional, Heart/Kidney; summary of the method: as §3
[34] = Ratio of heart to liver uptake after 120 min was determined in female Fischer rats after [125I]-labeled compound complexed with bovine serum albumin was injected intravenously; format: functional; summary of the method: as §3
[35] = Ratio of heart to liver uptake after 60 min was determined in female Fischer rats after [125I]-labeled compound complexed with bovine serum albumin was injected intravenously; format: functional; summary of the method: as §3
[36] = Ratio of heart to lungs uptake after 120 min was determined in female Fischer rats after [125I]-labeled compound complexed with bovine serum albumin was injected intravenously; format: functional; summary of the method: as §3
[37] = Ratio of heart to lungs uptake after 240 min was determined in female Fischer rats after [125I]-labeled compound complexed with bovine serum albumin was injected intravenously; format: functional; summary of the method: as §3
[38] = Ratio of heart to lungs uptake after 5 min was determined in female Fischer rats after [125I]-labeled compound complexed with bovine serum albumin was injected intravenously; format: functional; summary of the method: as §3
[39] = Ratio of heart to lungs uptake after 60 min was determined in female Fischer rats after [125I]-labeled compound complexed with bovine serum albumin was injected intravenously; format: functional; summary of the method: as §3
[40] = Ratio of heart to liver uptake after 30 min was determined in female Fischer rats after [125I]-labeled compound complexed with bovine serum albumin was injected intravenously; format: functional; summary of the method: as §3
Rattus norvegicus [41] = test: Heart uptake after 4 hr was determined in female Fischer rats after [125I]-labeled compound complexed with bovine serum albumin was injected intravenously; format: functional; summary of the method: as §1

Molecule O=C(O)CCCCCCC[Te]CCCCCCC/C=C/I has an Injected dose/g (Rattus norvegicus [1]) of 1.64%, an Injected dose/g (Rattus norvegicus [2]) of 5.69% and an Injected dose/g (Rattus norvegicus [3]) of 3.76%. The Injected dose/g (Rattus norvegicus [4]) was 6.41%, the Injected dose/g (Rattus norvegicus [5]) was 4.87% and the Injected dose/g (Rattus norvegicus [6]) was 1.43%. For the same molecule, the Injected dose/g (Rattus norvegicus [7]) was 1.52%, the Injected dose/g (Rattus norvegicus [8]) was 0.34% and the Injected dose/g (Rattus norvegicus [9]) was 1.63%. For the same molecule, the Injected dose/g (Rattus norvegicus [10]) was 1.57%, the Injected dose/g (Rattus norvegicus [11]) was 294% and the Injected dose/g (Rattus norvegicus [12]) was 38.5%. It also gave an Injected dose/g (Rattus norvegicus [13]) of 66.9%, an Injected dose/g (Rattus norvegicus [14]) of 24.8% and an Injected dose/g (Rattus norvegicus [15]) of 9.21%. The Injected dose/g (Rattus norvegicus [16]) was 5.17%, the Injected dose/g (Rattus norvegicus [17]) was 0.46% and the Injected dose/g (Rattus norvegicus [18]) was 0.44%. It also gave an Injected dose/g (Rattus norvegicus [19]) of 0.45%, an Injected dose/g (Rattus norvegicus [20]) of 0.23% and an Injected dose/g (Rattus norvegicus [21]) of 0.36%. It also gave an Injected dose/g (Rattus norvegicus [22]) of 0.86%, an Injected dose/g (Rattus norvegicus [23]) of 3.9% and an Injected dose/g (Rattus norvegicus [24]) of 3.76%. It also gave an Injected dose/g (Rattus norvegicus [25]) of 4.83%, a Ratio [26] of 9 and a Ratio [27] of 4. For the same molecule, the Ratio [28] was 14, the Ratio [29] was 3.1 and the Ratio [30] was 2.9. For the same molecule, the Ratio [31] was 3.7, the Ratio [32] was 3.1 and the Ratio [33] was 3.4. For the same molecule, the Ratio [34] was 0.84, the Ratio [35] was 1.06 and the Ratio [36] was 2.7. It also gave a Ratio [37] of 2.9, a Ratio [38] of 2.9 and a Ratio [39] of 3.3. The Ratio [40] was 0.66 and the Injected dose/g (Rattus norvegicus [41]) was 3.51%.
For O=C(O)CCCCCCCCC[Te]CCCCC/C=C/I, the Injected dose/g (Rattus norvegicus [1]) was 0.52%, the Injected dose/g (Rattus norvegicus [2]) was 6.49% and the Injected dose/g (Rattus norvegicus [3]) was 2.52%. It also gave an Injected dose/g (Rattus norvegicus [4]) of 8.33%, an Injected dose/g (Rattus norvegicus [5]) of 5.15% and an Injected dose/g (Rattus norvegicus [6]) of 2.02%. For the same molecule, the Injected dose/g (Rattus norvegicus [7]) was 2.06%, the Injected dose/g (Rattus norvegicus [8]) was 0.32% and the Injected dose/g (Rattus norvegicus [9]) was 2.49%. The Injected dose/g (Rattus norvegicus [10]) was 2.07%, the Injected dose/g (Rattus norvegicus [11]) was 221% and the Injected dose/g (Rattus norvegicus [12]) was 45%. The Injected dose/g (Rattus norvegicus [13]) was 72%, the Injected dose/g (Rattus norvegicus [14]) was 37% and the Injected dose/g (Rattus norvegicus [15]) was 29%. It also gave an Injected dose/g (Rattus norvegicus [16]) of 3.63%, an Injected dose/g (Rattus norvegicus [17]) of 0.62% and an Injected dose/g (Rattus norvegicus [18]) of 0.81%. The Injected dose/g (Rattus norvegicus [19]) was 0.66%, the Injected dose/g (Rattus norvegicus [20]) was 0.45% and the Injected dose/g (Rattus norvegicus [21]) was 0.67%. For the same molecule, the Injected dose/g (Rattus norvegicus [22]) was 0.69%, the Injected dose/g (Rattus norvegicus [23]) was 3.8% and the Injected dose/g (Rattus norvegicus [24]) was 3.05%. It also gave an Injected dose/g (Rattus norvegicus [25]) of 3.09%, a Ratio [26] of 5 and a Ratio [27] of 2. It also gave a Ratio [28] of 5, a Ratio [29] of 2.5 and a Ratio [30] of 1.7. For the same molecule, the Ratio [31] was 1.5, the Ratio [32] was 1.4 and the Ratio [33] was 1. For the same molecule, the Ratio [34] was 1.1, the Ratio [35] was 0.7 and the Ratio [36] was 1.9. The Ratio [37] was 1.5, the Ratio [38] was 1.2 and the Ratio [39] was 1.8. For the same molecule, the Ratio [40] was 0.47 and the Injected dose/g (Rattus norvegicus [41]) was 2.44%.

Source: ChEMBL document CHEMBL1122777, “Effect of tellurium position on the myocardial uptake of radioiodinated 18-iodotellura-17-octadecenoic acid analogues” (1984)
